The values below come from ChEMBL document CHEMBL1777741, “Design of a potent, soluble glucokinase activator with increased pharmacokinetic half-life” (Bioorg Med Chem Lett, 2011).

Series [1] deals with T1, Hexokinase-4 (Homo sapiens, UniProt P35557).
T1 sequence (P35557 whole entry): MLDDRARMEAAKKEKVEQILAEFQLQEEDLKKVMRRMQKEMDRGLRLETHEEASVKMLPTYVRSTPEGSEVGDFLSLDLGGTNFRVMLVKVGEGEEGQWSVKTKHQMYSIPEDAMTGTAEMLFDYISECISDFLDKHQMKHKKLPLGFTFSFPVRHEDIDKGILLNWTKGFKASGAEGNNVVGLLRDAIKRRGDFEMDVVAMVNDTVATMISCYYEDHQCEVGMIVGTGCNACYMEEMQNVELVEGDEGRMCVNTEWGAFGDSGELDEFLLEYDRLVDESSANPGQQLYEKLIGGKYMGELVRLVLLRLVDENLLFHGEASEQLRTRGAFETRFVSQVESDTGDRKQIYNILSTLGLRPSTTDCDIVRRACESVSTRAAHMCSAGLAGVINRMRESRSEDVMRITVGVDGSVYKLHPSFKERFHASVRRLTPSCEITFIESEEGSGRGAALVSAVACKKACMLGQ
The series is described as follows: Activation of His-tagged recombinant glucokinase expressed in Escherichia coli using [14C]-glucose substrate by […].

A short description of series [2]: in vivo. The conditions noted are these: CR-Han Wistar, rat, iv, 1 mg/kg.
The nature of series [3]: in vitro. The conditions noted are these: rat, plasma.
Series [4] in a line: Percentage unbound in dog plasma. The class given is ADME, cell-free, Canis lupus familiaris. The essentials: (§1)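 Unbound fraction in plasma was measured by equilibrium dialysis and reported as percentage free.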
The nature of series [5]: Percentage unbound in human plasma. It counts as ADME, cell-free. The gist of the method:
as §1

The nature of series [6]: Half life in rat. It counts as ADME, organism-based. The conditions noted are these: in vivo.
The nature of series [7]: Half life in dog. It counts as ADME, organism-based, Canis lupus familiaris. The conditions noted are these: in vivo.
A short description of series [8]: Intrinsic clearance in rat hepatocytes measured per 10^6 cells. It counts as ADME, cell-based, Liver, Hepatocyte.
Series [9] in a line: Intrinsic clearance in dog hepatocytes measured per 10^6 cells. It counts as ADME, cell-based, Canis lupus familiaris, Liver, Hepatocyte.
A short description of series [10]: Intrinsic clearance in human hepatocytes measured per 10^6 cells. The class given is ADME, cell-based, Liver, Hepatocyte.
Series [11] in a line: Solubility of the compound. It counts as physicochemical.
A short description of series [12]: Bioavailability in rat. It counts as ADME, organism-based. The conditions noted are these: in vivo.
A short description of series [13]: Clearance in dog. The conditions noted are these: in vivo. It counts as ADME, organism-based, Canis lupus familiaris.
Series [14] is described as follows: Bioavailability in dog. It counts as ADME, organism-based, Canis lupus familiaris. The conditions noted are these: in vivo.

≈ marks a conversion by molar mass, not a printed value.

For orientation: EC50 means the concentration that produces a half-maximal response. As a reminder, the clearance is the rate of elimination divided by the concentration. The fraction unbound is the share of the substance not bound to proteins or other matrix. In general, half-life refers to the time needed for the level to fall by half in the phase considered. A higher half-life goes with slow loss. One may read the hepatocyte CLint as a measure of how fast metabolising enzymes remove a compound, apart from limits set by blood flow. The term solubility denotes how much of the substance goes into solution per volume. A high value points to much dissolved substance. As a reminder, the bioavailability is the share of a dose that reaches the circulation, judged against a reference dose that is usually intravenous.

For `CC(C)Oc1cc(OC2Cc3ccccc3C2)cc(C(=O)Nc2ccc(C(=O)O)cn2)c1`, the EC50 in [1] is 100 nM. The compound further returned a clearance in series [2] of 1.6 mL/min/kg. For the same compound, the fraction unbound in series [3] worked out at 0.001.
`COC[C@H](C)Oc1cc(Oc2ccc(Cl)cc2)cc(C(=O)Nc2ccc(C(=O)O)cn2)c1` returned a clearance in [2] of 0.9 mL/min/kg. For the same compound, the fraction unbound in series [3] is 0.0012.
`COC[C@H](C)Oc1cc(O[C@@H](C)Cc2ccccc2)cc(C(=O)Nc2ccc(C(=O)O)cn2)c1`: the fraction unbound stood at 0.0146 in series [4], 0.0044 in series [5] and 0.004 in series [3]. The half-life was 4.5 h in series [6] and 1.4 h in [7]. The hepatocyte CLint in series [8], in [9] and in series [10] was below 1 µL/min/1e6 cells throughout. The compound also had a clearance in series [2] of 1.9 mL/min/kg.
As for `COC[C@H](C)Oc1cc(Oc2cccc(F)c2)cc(C(=O)Nc2ccc(C(=O)O)cn2)c1`, the EC50 in series [1] came to 180 nM. In series [2], this compound showed a clearance of 0.2 mL/min/kg. The same compound returned a free fraction (fraction unbound) in [3] of 0.0021.
The compound `CC(C)Oc1cc(O[C@@H](C)Cc2ccccc2)cc(C(=O)Nc2ccc(C(=O)O)cn2)c1` returned a clearance in [2] of 3.3 mL/min/kg. In series [3], this compound returned a fraction unbound of 0.0023.
`COCC(C)(C)Oc1cc(O[C@@H](C)Cc2ccccc2)cc(C(=O)Nc2ccc(C(=O)O)cn2)c1`: the EC50 in series [1] is above 10000 nM. In series [3], this compound showed a fraction unbound of 0.0042.
For `COC[C@H](C)Oc1cc(Oc2cccc(Cl)c2)cc(C(=O)Nc2ccc(C(=O)O)cn2)c1`, the EC50 in series [1] was determined as 110 nM. Moreover, the clearance in [2] was determined as 0.8 mL/min/kg. This compound came in with a fraction unbound in [3] of 0.0016.
Compound `COC[C@H](C)Oc1cc(O[C@@H](C)Cc2ccccc2OC)cc(C(=O)Nc2ccc(C(=O)O)cn2)c1` showed a clearance in series [2] of 6.1 mL/min/kg. Further, in series [3], the fraction unbound stood at 0.0042.
The matching figures for `COC[C@H](C)Oc1cc(O[C@@H](C)Cc2cc(F)cc(F)c2)cc(C(=O)Nc2ccc(C(=O)O)cn2)c1`: 1.1 mL/min/kg and 0.001.
On to `COC[C@H](C)Oc1cc(Oc2ccc(S(C)(=O)=O)cc2)cc(C(=O)Nc2ccc(C(=O)O)cn2)c1`, for which the EC50 in series [1] is 60 nM. The clearance in series [2] came to 8.2 mL/min/kg. The compound further gave a fraction unbound in series [3] of 0.0738.
On the same counts, the results for `COC[C@H](C)Oc1cc(Oc2ccccc2)cc(C(=O)Nc2ccc(C(=O)O)cn2)c1` are 160 nM, 0.4 mL/min/kg and 0.0055.
For `COC[C@H](C)Oc1cc(Oc2cccc(N(C)C)c2)cc(C(=O)Nc2ccc(C(=O)O)cn2)c1`, the EC50 in [1] came out at 400 nM. The compound further displayed a fraction unbound in [3] of 0.0122.
Consider `COC[C@H](C)Oc1cc(OC[C@H](C)c2ccccc2)cc(C(=O)Nc2ccc(C(=O)O)cn2)c1`, for which, in series [1], the EC50 was 70 nM. Besides, the clearance in series [2] came out at 2.9 mL/min/kg. Further, the fraction unbound in series [3] came to 0.0033.
The matching figures for `COC[C@H](C)Oc1cc(O[C@@H](C)Cc2ccc(F)cc2)cc(C(=O)Nc2ccc(C(=O)O)cn2)c1`: 40 nM, 1 mL/min/kg and 0.0025.
The matching figures for `COC[C@H](C)Oc1cc(Oc2ccc(OC)cc2)cc(C(=O)Nc2ccc(C(=O)O)cn2)c1`: 60 nM, 3.2 mL/min/kg and 0.0069.
Compound `CC(C)Oc1cc(Oc2ccccc2)cc(C(=O)Nc2ccc(C(=O)O)cn2)c1` gave a clearance in [2] of 0.2 mL/min/kg. In series [3], this compound had a fraction unbound of 0.0021.
For `CC(C)Oc1cc(O[C@@H](C)c2ccccc2)cc(C(=O)Nc2ccc(C(=O)O)cn2)c1`, in series [1], the EC50 is 150 nM. In series [2], this compound showed a clearance of 0.6 mL/min/kg. Moreover, in [3], the fraction unbound was determined as 0.0035.
As to `C[C@@H](Cc1ccccc1)Oc1cc(OC2CCOCC2)cc(C(=O)Nc2ccc(C(=O)O)cn2)c1`, the EC50 in [1] was above 10000 nM. This compound also showed a fraction unbound in series [3] of 0.0109.
On to `COC[C@H](C)Oc1cc(Oc2cc(F)cc(F)c2)cc(C(=O)Nc2ccc(C(=O)O)cn2)c1`, for which, in series [1], the EC50 was determined as 90 nM. In series [11], this compound showed a solubility of 841 µM (≈ 386 µg/mL). For the same compound, the fraction unbound in series [4] was 0.0159; in [5] it was 0.0055; in series [3], 0.0023. Besides, the half-life in series [6] is 15.8 h; in [7], 4.9 h. Also, the bioavailability was 97% in [12] and above 100% in series [14]. Moreover, the clearance was determined as 5.2 mL/min/kg in series [13] and 0.1 mL/min/kg in series [2]. For the same compound, the hepatocyte CLint in series [8], in [9] and in series [10] was below 1 µL/min/1e6 cells each time.
Consider `COC[C@H](C)Oc1cc(O[C@@H](C)Cc2ccc(Cl)o2)cc(C(=O)Nc2ccc(C(=O)O)cn2)c1`, for which the EC50 in series [1] amounted to 30 nM. For the same compound, the clearance in series [2] worked out at 1.6 mL/min/kg. The compound also displayed a fraction unbound in [3] of 0.0025.
